Assay results reported in ChEMBL document CHEMBL5724801, “EUbOPEN Chemogenomics Library - Multiplex” (2024).
Where “and” joins values, the source holds several entries; their conditions need not be identical. Equal values may be shown once.

Legend:
[1] = tested on: Fibroblast; assay: Multiplex assay against human fibroblast; assay type: toxicity, cell-based
Method in brief: (§1)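 Live cells carried four stains from seeding: Hoechst33342, BioTracker Green Microtubule Cytoskeleton Dye, MitoTracker Red and Annexin V Alexa Fluor 680. They were imaged on a CQ1 microscope at 37°C and 5% CO2 after compound addition. Using CellPathfinder machine-learning gating, cells were split into Hoechst high-intensity objects or normal cells, normal cells into healthy, pyknosed or fragmented nuclei, and pyknosed cells into mitotic or apoptotic; tubulin, mitochondrial-mass and membrane-permeability phenotypes are per cents of healthy-nucleus cells.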

[2] = tested on: HEK-293T; assay: Multiplex assay against HEK293T; assay type: toxicity, cell-based; conditions: human; method in brief: as §1
[3] = 12 h, 1 µM, compound concentration 1 uM
[4] = 12 h, 10 µM, compound concentration 10 uM
[5] = 24 h, 1 µM, compound concentration 1 uM
[6] = 24 h, 10 µM, compound concentration 10 uM
[7] = 48 h, 1 µM, compound concentration 1 uM
[8] = 48 h, 10 µM, compound concentration 10 uM

COc1cc(NC(=O)CCN2CCC(OC(=O)Nc3ccccc3-c3ccccc3)CC2)c(Cl)cc1CNC[C@H](O)c1ccc(O)c2[nH]c(=O)ccc12 [BATEFENTEROL]
Population Apoptotic (%) [1, 3]: 53% and 37%
Population Fragmented Nuclei (%) [1, 3]: 25%
Population Healthy Nuclei (%) [1, 3]: 58% and 54%
Population Hoechst High Intensity Objects (%) [1, 3]: 2% and 3%
Population Membrane Permeable-Phenotype (%) [1, 3]: 0% and 3%
Population Mitochondria Different-Phenotype (%) [1, 3]: 13% and 7%
Population Mitotic Cells (%) [1, 3]: 46% and 62%
Population Normal (%) [1, 3]: 97% and 96%
Population Pyknosed Nuclei (%) [1, 3]: 15% and 20%
Population Tubulin-Different-Phenotype (%) [1, 3]: 42% and 50%
Total Cell Count [1, 3]: 181 and 124
Population Apoptotic (%) [1, 4]: 46% and 41%
Population Fragmented Nuclei (%) [1, 4]: 24% and 44%
Population Healthy Nuclei (%) [1, 4]: 59% and 41%
Population Hoechst High Intensity Objects (%) [1, 4]: 2%
Population Membrane Permeable-Phenotype (%) [1, 4]: 0% and 1%
Population Mitochondria Different-Phenotype (%) [1, 4]: 22% and 23%
Population Mitotic Cells (%) [1, 4]: 53% and 58%
Population Normal (%) [1, 4]: 97%
Population Pyknosed Nuclei (%) [1, 4]: 16% and 13%
Population Tubulin-Different-Phenotype (%) [1, 4]: 63% and 84%
Total Cell Count [1, 4]: 199 and 128
Population Apoptotic (%) [1, 5]: 55% and 50%
Population Fragmented Nuclei (%) [1, 5]: 21% and 26%
Population Healthy Nuclei (%) [1, 5]: 62% and 59%
Population Hoechst High Intensity Objects (%) [1, 5]: 1% and 2%
Population Membrane Permeable-Phenotype (%) [1, 5]: 0% and 3%
Population Mitochondria Different-Phenotype (%) [1, 5]: 7% and 10%
Population Mitotic Cells (%) [1, 5]: 44% and 50%
Population Normal (%) [1, 5]: 98% and 97%
Population Pyknosed Nuclei (%) [1, 5]: 15% and 14%
Population Tubulin-Different-Phenotype (%) [1, 5]: 39% and 57%
Total Cell Count [1, 5]: 174 and 131
Population Apoptotic (%) [1, 6]: 51% and 81%
Population Fragmented Nuclei (%) [1, 6]: 35% and 46%
Population Healthy Nuclei (%) [1, 6]: 53% and 45%
Population Hoechst High Intensity Objects (%) [1, 6]: 0% and 1%
Population Membrane Permeable-Phenotype (%) [1, 6]: 0% and 1%
Population Mitochondria Different-Phenotype (%) [1, 6]: 34% and 14%
Population Mitotic Cells (%) [1, 6]: 48% and 18%
Population Normal (%) [1, 6]: 99% and 98%
Population Pyknosed Nuclei (%) [1, 6]: 11% and 8%
Population Tubulin-Different-Phenotype (%) [1, 6]: 63% and 80%
Total Cell Count [1, 6]: 247 and 136
Population Apoptotic (%) [1, 7]: 62% and 66%
Population Fragmented Nuclei (%) [1, 7]: 23% and 29%
Population Healthy Nuclei (%) [1, 7]: 54% and 56%
Population Hoechst High Intensity Objects (%) [1, 7]: 3%
Population Membrane Permeable-Phenotype (%) [1, 7]: 0% and 4%
Population Mitochondria Different-Phenotype (%) [1, 7]: 18% and 14%
Population Mitotic Cells (%) [1, 7]: 37% and 33%
Population Normal (%) [1, 7]: 96%
Population Pyknosed Nuclei (%) [1, 7]: 22% and 14%
Population Tubulin-Different-Phenotype (%) [1, 7]: 53% and 70%
Total Cell Count [1, 7]: 185 and 130
Population Apoptotic (%) [1, 8]: 74% and 88%
Population Fragmented Nuclei (%) [1, 8]: 22% and 45%
Population Healthy Nuclei (%) [1, 8]: 54% and 48%
Population Hoechst High Intensity Objects (%) [1, 8]: 1% and 0%
Population Membrane Permeable-Phenotype (%) [1, 8]: 0% and 1%
Population Mitochondria Different-Phenotype (%) [1, 8]: 45% and 15%
Population Mitotic Cells (%) [1, 8]: 25% and 11%
Population Normal (%) [1, 8]: 98% and 99%
Population Tubulin-Different-Phenotype (%) [1, 8]: 77% and 76%
Total Cell Count [1, 8]: 213 and 144
Population Apoptotic (%) [2, 3]: 42% and 47%
Population Fragmented Nuclei (%) [2, 3]: 4% and 3%
Population Healthy Nuclei (%) [2, 3]: 81% and 78%
Population Hoechst High Intensity Objects (%) [2, 3]: 7% and 8%
Population Membrane Permeable-Phenotype (%) [2, 3]: 0%
Population Mitochondria Different-Phenotype (%) [2, 3]: 65% and 84%
Population Mitotic Cells (%) [2, 3]: 57% and 52%
Population Normal (%) [2, 3]: 92% and 91%
Population Pyknosed Nuclei (%) [2, 3]: 14% and 17%
Population Tubulin-Different-Phenotype (%) [2, 3]: 44% and 41%
Total Cell Count [2, 3]: 420 and 285
Population Apoptotic (%) [2, 4]: 100% and 52%
Population Hoechst High Intensity Objects (%) [2, 4]: 31% and 11%
Population Membrane Permeable-Phenotype (%) [2, 4]: 0% and 1%
Population Normal (%) [2, 4]: 68% and 88%
Population Pyknosed Nuclei (%) [2, 4]: 9% and 22%
Population Apoptotic (%) [2, 5]: 44% and 41%
Population Fragmented Nuclei (%) [2, 5]: 9% and 7%
Population Healthy Nuclei (%) [2, 5]: 77% and 82%
Population Hoechst High Intensity Objects (%) [2, 5]: 5% and 8%
Population Membrane Permeable-Phenotype (%) [2, 5]: 0%
Population Mitochondria Different-Phenotype (%) [2, 5]: 59% and 65%
Population Mitotic Cells (%) [2, 5]: 55% and 58%
Population Normal (%) [2, 5]: 94% and 91%
Population Pyknosed Nuclei (%) [2, 5]: 12% and 9%
